Data taken from ChEMBL document CHEMBL1148735, “4-Substituted trinems as broad spectrum beta-lactamase inhibitors: structure-based design, synthesis, and biological activity” (J Med Chem, 2007).

What was measured:
Beta-lactamase = Beta-lactamase (Enterobacter cloacae, UniProt P05364); assay: Inhibition of Enterobacter cloacae AmpC
Beta-lactamase SHV-1 = biological target: T1, Beta-lactamase SHV-1 (Escherichia coli, UniProt P0AD63); assay: Inhibition of Escherichia coli SHV1
T1 sequence (P0AD63 whole entry): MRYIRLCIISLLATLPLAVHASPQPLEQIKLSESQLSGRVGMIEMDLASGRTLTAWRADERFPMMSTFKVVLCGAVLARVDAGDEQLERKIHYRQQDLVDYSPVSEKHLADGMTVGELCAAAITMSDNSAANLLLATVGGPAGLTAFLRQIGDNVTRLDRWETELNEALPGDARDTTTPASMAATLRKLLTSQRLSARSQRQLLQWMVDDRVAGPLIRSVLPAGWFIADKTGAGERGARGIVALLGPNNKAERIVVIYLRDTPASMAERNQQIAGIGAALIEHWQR
How it was run: (§1)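 Recombinant β-lactamase, expressed in the pET system without its signal peptide and carrying an N-terminal His6 tag, purified on Ni-NTA. Inhibitor made as a 50 mM DMSO stock, then diluted in 50 mM phosphate pH 7 with 10% DMSO final. Enzyme and inhibitor preincubated 10 min at 37 °C. Started with prewarmed nitrocefin; A490 read every 30 s for 10 min at 37 °C.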

Beta-lactamase TEM = Beta-lactamase TEM (Escherichia coli, UniProt P62593); assay: Inhibition of Escherichia coli TEM1; how it was run: as §1
Chain of Beta-lactamase TEM (P62593 whole entry): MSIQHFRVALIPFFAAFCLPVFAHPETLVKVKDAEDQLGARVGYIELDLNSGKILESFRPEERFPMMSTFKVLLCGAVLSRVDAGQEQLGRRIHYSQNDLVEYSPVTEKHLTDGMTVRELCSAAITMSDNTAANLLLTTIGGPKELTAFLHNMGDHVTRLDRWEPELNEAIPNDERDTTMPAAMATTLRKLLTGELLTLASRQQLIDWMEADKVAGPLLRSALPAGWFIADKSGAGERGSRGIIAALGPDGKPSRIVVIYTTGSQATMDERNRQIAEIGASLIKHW

Chain of Beta-lactamase (P05364 whole entry): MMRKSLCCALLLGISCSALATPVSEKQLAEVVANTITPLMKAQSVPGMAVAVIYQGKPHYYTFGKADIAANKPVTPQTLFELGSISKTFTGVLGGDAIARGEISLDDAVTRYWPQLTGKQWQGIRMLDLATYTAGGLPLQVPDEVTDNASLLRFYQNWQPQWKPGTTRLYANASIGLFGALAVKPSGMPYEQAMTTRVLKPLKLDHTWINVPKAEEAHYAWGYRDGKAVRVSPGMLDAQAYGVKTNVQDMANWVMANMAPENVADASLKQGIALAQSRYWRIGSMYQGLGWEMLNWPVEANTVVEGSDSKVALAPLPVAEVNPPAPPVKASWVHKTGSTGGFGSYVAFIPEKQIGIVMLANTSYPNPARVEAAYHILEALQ

| Compound | IC50 (Beta-lactamase) [nM] | IC50 (Beta-lactamase SHV-1) [nM] | IC50 (Beta-lactamase TEM) [nM] |
| --- | --- | --- | --- |
| C/C=C1/C(=O)N2C(C(=O)O)=C3[C@@H](CCC[C@H]3OCC)[C@H]12 | 295 | 284 | 22 |
| C/C=C1/C(=O)N2C(C(=O)O)=C3[C@@H](OCC)CCC[C@@H]3[C@H]12 | 229 | 385 | 57 |
| C/C=C1/C(=O)N2C(C(=O)O)=C3[C@@H](OCCF)CCC[C@@H]3[C@H]12 | 1020 | 148 | 21 |
| C/C=C1/C(=O)N2C(C(=O)O)=C3[C@@H](OC(C)C)CCC[C@@H]3[C@H]12 | 341 | 340 | 39 |
| C/C=C1/C(=O)N2C(C(=O)O)=C3[C@@H](OCCCC)CCC[C@@H]3[C@H]12 | 720 | 206 | 32 |
| C/C=C1/C(=O)N2C(C(=O)O)=C3[C@@H](CCC[C@H]3OCCCC)[C@H]12 | 430 | 219 | 12 |
| C/C=C1/C(=O)N2C(C(=O)O)=C3[C@@H](OCCC#N)CCC[C@@H]3[C@H]12 | 209 | 152 | 18 |
